Data reported in ChEMBL document CHEMBL1156745, “Exploration of O-spiroketal C-arylglucosides as novel and selective renal sodium-dependent glucose co-transporter 2 (SGLT2) inhibitors” (Bioorg Med Chem Lett, 2009).

How the values were obtained:
[1] = biological target: T1, Sodium/glucose cotransporter 1 (Homo sapiens, UniProt P13866); test: Inhibition of human SGLT1 transfected in COS-7 cells assessed as AMG uptake after 2 hrs by scintillation counting; format: cell-based
T1 sequence (P13866 whole entry): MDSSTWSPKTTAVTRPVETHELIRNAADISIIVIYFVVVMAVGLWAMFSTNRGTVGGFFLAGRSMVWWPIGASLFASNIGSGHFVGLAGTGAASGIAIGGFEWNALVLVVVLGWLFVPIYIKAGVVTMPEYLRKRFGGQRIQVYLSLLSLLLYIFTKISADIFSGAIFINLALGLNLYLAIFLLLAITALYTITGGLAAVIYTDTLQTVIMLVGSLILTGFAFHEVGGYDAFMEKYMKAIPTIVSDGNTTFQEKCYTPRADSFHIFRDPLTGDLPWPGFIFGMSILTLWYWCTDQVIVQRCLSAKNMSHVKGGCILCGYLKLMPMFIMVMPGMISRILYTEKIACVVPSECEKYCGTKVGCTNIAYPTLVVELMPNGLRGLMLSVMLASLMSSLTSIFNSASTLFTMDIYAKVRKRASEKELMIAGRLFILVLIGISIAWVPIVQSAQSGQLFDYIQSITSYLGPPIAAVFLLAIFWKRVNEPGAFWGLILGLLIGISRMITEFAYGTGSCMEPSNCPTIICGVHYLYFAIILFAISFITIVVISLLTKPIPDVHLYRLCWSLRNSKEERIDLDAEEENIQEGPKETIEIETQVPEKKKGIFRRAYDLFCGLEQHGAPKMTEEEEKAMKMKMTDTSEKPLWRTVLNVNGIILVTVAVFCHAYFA
Method in brief: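 Transient transfection of human SGLT1 plasmid into COS-7 cells, which were cryopreserved until use. Seeded at 1 × 10⁵ cells/well in DMEM + 10% FBS, 48 h at 37 °C, 5% CO₂. Exposed to inhibitor with 40 µCi/mL [¹⁴C]AMG in Na⁺ or Na⁺-free Tris/Hepes buffer pH 7.2 for 2 h at 37 °C, shaking. Eight concentrations, triplicate. Na⁺-dependent uptake taken as Na⁺ minus Na⁺-free signal.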

[2] = biological target: T2, Sodium/glucose cotransporter 2 (Homo sapiens, UniProt P31639); test: Inhibition of human SGLT2 transfected in HEK293.ETN cells assessed as AMG uptake after 1.5 hrs by scintillation counting; format: cell-based
T2 sequence (P31639 whole entry): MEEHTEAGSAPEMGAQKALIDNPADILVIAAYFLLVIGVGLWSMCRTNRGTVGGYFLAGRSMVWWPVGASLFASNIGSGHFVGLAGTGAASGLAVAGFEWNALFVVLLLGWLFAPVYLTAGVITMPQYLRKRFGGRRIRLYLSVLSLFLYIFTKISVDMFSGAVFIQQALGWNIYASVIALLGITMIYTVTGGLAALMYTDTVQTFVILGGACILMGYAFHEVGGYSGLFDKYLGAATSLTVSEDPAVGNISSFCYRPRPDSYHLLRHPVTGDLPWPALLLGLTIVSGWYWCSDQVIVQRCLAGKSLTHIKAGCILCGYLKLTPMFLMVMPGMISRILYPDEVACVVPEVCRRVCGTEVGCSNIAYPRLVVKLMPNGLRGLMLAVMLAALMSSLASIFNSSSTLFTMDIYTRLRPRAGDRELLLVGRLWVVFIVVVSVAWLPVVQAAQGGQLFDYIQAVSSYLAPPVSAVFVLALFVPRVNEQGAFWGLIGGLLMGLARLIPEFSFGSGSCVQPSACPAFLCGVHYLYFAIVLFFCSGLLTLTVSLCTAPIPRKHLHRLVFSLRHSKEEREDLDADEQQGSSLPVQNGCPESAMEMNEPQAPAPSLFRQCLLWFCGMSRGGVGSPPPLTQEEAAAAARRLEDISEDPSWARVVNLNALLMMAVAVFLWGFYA
Method in brief: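 Full-length human SGLT2 in pEAK15, stably expressed in HEK293.ETN (puromycin-selected clones). Cells plated 1 × 10⁵/well in DMEM/10% FBS, 48 h, 37 °C. Compound plus 40 µCi/mL [¹⁴C]AMG in sodium or sodium-free Tris/Hepes buffer pH 7.2, 1.5 h at 37 °C with shaking. Washed, uptake read by scintillation counting. Eight concentrations in triplicate. Sodium-free value subtracted from sodium value.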

Mus musculus = test: Toxicity in CD1 mouse assessed as induction of severe diarrhea at 25 mg/kg, po after 6 hrs; format: organism-based; set-up: dose 25 mg/kg, route oral; settings: in vivo
Method in brief: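 CD1 mice given a single oral dose of 25 mg/kg. Watched for diarrhea at 6 h.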

Structure (SMILES)	IC50 [1] [nM]	IC50 [2] [nM]	Activity (Mus musculus)
CCc1ccc(Cc2cccc3c2CO[C@]32O[C@H](CO)[C@@H](O)[C@H](O)[C@H]2O)cc1	–	> 1000	–
CCc1ccc(Cc2cc3c(cc2F)CO[C@]32O[C@H](CO)[C@@H](O)[C@H](O)[C@H]2O)cc1	5300	8.6	–
CCc1ccc(C2(c3cc4c(cc3Cl)CO[C@]43O[C@H](CO)[C@@H](O)[C@H](O)[C@H]3O)CC2)cc1	6000	1.3	–
CCc1ccc(Cc2cc3c(cc2Cl)CO[C@]32O[C@H](CN)[C@@H](O)[C@H](O)[C@H]2O)cc1	> 100000	100	–
CCOc1ccc(Cc2cc3c(cc2Cl)CO[C@]32O[C@H](CO)[C@@H](O)[C@H](O)[C@H]2O)c(Cl)c1	10000	> 1000	–
CCc1ccc(Cc2cc3c(cc2Cl)CO[C@]32O[C@H](COC)[C@@H](O)[C@H](O)[C@H]2O)cc1	2700	5.8	–
CCc1ccc(Cc2cc3c(cc2Cl)CO[C@]32O[C@H](CN=[N+]=[N-])[C@@H](O)[C@H](O)[C@H]2O)cc1	1000	10	–
CCOc1ccc(Cc2cc3c(cc2Cl)CO[C@]32O[C@H](CO)[C@@H](O)[C@H](O)[C@H]2O)cc1	1300	6.5	–
Cc1cc(F)ccc1Cc1cc2c(cc1Cl)CO[C@]21O[C@H](CO)[C@@H](O)[C@H](O)[C@H]1O	1000	100	–
CC(C)(C)c1ccc(Cc2cc3c(cc2Cl)CO[C@]32O[C@H](CO)[C@@H](O)[C@H](O)[C@H]2O)cc1	9700	13	–

The next lines start with results.

IC50 [1] [nM]	IC50 [2] [nM]	Structure (SMILES)	Activity (Mus musculus)
10500	68	CCOc1ccc(Cc2cc3c(cc2Cl)CO[C@]32O[C@H](CO)[C@@H](O)[C@H](O)[C@H]2O)cc1Cl	–
2500	7.1	CC(C)c1ccc(Cc2cc3c(cc2Cl)CO[C@]32O[C@H](CO)[C@@H](O)[C@H](O)[C@H]2O)cc1	–
1000	10	COc1c(C)cccc1Cc1cc2c(cc1Cl)CO[C@]21O[C@H](CO)[C@@H](O)[C@H](O)[C@H]1O	–
1600	7	CCc1ccc(C(F)(F)c2cc3c(cc2Cl)CO[C@]32O[C@H](CO)[C@@H](O)[C@H](O)[C@H]2O)cc1	–
1000	> 1000	CCOc1ccc(Cc2cc3c(cc2Cl)CO[C@]32O[C@H](CO)[C@@H](O)[C@H](O)[C@H]2O)c(C)c1	–
600	6.6	CCc1ccc(Cc2cc3c(cc2Cl)CO[C@]32O[C@H](CO)[C@@H](O)[C@H](O)[C@H]2O)cc1	Toxic
43000	22	CCc1ccc(C(=O)c2cc3c(cc2Cl)CO[C@]32O[C@H](CO)[C@@H](O)[C@H](O)[C@H]2O)cc1	–
10000	1000	CCOc1cc(F)ccc1Cc1cc2c(cc1Cl)CO[C@]21O[C@H](CO)[C@@H](O)[C@H](O)[C@H]1O	–
10000	> 1000	COc1ccc(Cc2cc3c(cc2Cl)CO[C@]32O[C@H](CO)[C@@H](O)[C@H](O)[C@H]2O)c(C)c1	–
1500	0.8	Cc1cccc(Cc2cc3c(cc2Cl)CO[C@]32O[C@H](CO)[C@@H](O)[C@H](O)[C@H]2O)c1F	–
200	2.5	COc1ccc(Cc2cc3c(cc2Cl)CO[C@]32O[C@H](CO)[C@@H](O)[C@H](O)[C@H]2O)cc1	–
3100	0.3	OC[C@H]1O[C@]2(OCc3cc(Cl)c(Cc4ccc(OC(F)(F)F)cc4)cc32)[C@H](O)[C@@H](O)[C@@H]1O	–
14000	70	CCc1ccc(Cc2cc3c(cc2Cl)CO[C@]32O[C@H](COCC(F)(F)F)[C@@H](O)[C@H](O)[C@H]2O)cc1	–
10000	–	CCOc1ccc(Cc2ccc3c(c2)[C@]2(OC3)O[C@H](CO)[C@@H](O)[C@H](O)[C@H]2O)cc1	–
